Measured values taken from ChEMBL document CHEMBL1145112, “Pyrazolo[4,3-e]-1,2,4-triazolo[1,5-c]pyrimidine derivatives as adenosine receptor antagonists. Influence of the N5 substituent on the affinity at the human A 3 and A 2B adenosine receptor subtypes: a molecular modeling investigation” (J Med Chem, 2003).

How the values were obtained:
[1] = biological target: T1, Adenosine receptor A2b (Homo sapiens, UniProt P29275); assay: Displacement of [3H]DPCPX from human adenosine A2B receptor expressed in HEK293 cells; assay type: cell-based
T1 sequence (P29275 whole entry): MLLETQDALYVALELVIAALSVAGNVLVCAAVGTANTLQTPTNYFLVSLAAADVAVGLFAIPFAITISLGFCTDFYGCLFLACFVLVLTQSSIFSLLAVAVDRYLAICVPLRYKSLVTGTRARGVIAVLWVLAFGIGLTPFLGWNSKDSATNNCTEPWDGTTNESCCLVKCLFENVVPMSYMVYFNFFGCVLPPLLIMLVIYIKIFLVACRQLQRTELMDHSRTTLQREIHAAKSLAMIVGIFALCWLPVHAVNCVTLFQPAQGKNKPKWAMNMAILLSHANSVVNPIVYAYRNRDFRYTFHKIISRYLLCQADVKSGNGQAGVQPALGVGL
Summary of the method: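 Competition run 60 min at 25 °C in 50 mM Tris-HCl, 10 mM MgCl2, 1 mM EDTA, 0.1 mM […], pH 7.4, with 2 IU/mL adenosine deaminase. Assays held 40 nM [3H]-DPCPX, membranes (20 μg protein/assay) and at least six to eight compound concentrations. Nonspecific binding was set with 100 μM NECA. Filtered on GF/B and counted. n = 3–6, mean ± SEM.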

[2] = biological target: Adenosine receptors; A1 & A2b (Homo sapiens) (UniProt P30542+P29275); assay: Relative inhibitory activity against adenosine A1 and A2B receptors; assay type: protein assay
[3] = biological target: T2, Adenosine receptor A3 (Homo sapiens, UniProt P0DMS8); assay: Displacement of [3H]MRE3008-F20 from human A3 receptors expressed in HEK293 cells; assay type: cell-based
T2 sequence (P0DMS8 whole entry): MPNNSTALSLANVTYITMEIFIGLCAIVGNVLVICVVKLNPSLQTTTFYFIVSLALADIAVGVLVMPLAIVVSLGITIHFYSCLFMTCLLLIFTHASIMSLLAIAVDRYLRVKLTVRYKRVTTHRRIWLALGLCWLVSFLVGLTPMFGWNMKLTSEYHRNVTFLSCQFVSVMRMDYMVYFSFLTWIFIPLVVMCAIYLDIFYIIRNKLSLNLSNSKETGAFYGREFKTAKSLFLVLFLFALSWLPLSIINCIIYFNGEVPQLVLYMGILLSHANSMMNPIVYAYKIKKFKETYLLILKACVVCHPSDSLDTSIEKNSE
Summary of the method: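 Duplicate competition tubes: 1 nM [3H]-MRE3008-F20 in 50 mM Tris-HCl, 10 mM MgCl2, pH 7.4, membranes (50 μg protein/assay) and at least six to eight ligand concentrations, incubated 120 min at 4 °C. Nonspecific binding was set with 1 μM unlabeled MRE3008-F20. Bound radioactivity was collected on GF/B filters and counted.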

[4] = biological target: T3, Adenosine receptor A1 (Homo sapiens, UniProt P30542); assay: Displacement of [3H]DPCPX from human Adenosine A1 receptor expressed in CHO cells; assay type: cell-based
T3 sequence (P30542 whole entry): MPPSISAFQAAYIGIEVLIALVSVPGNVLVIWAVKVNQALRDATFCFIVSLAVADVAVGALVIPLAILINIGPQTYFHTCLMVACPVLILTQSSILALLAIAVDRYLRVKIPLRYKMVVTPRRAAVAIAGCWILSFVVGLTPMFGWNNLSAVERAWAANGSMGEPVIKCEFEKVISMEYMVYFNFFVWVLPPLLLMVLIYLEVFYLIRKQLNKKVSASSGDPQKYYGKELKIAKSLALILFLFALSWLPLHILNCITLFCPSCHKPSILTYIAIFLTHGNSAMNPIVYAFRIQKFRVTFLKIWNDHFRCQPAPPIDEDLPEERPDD
Summary of the method: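 Membranes from the transfected cells in 50 mM Tris-HCl, pH 7.4, incubated 120 min at 25 °C with 1 nM [3H]-DPCPX (50 μg protein/assay) and at least six to eight test concentrations. Nonspecific binding was set with 10 μM CHA. Bound and free ligand were separated by GF/B filtration, then scintillation counted. n = 3–6, mean ± SEM.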

[5] = biological target: Adenosine receptors; A2b & A3 (Homo sapiens) (UniProt P29275+P0DMS8); assay: Relative inhibitory activity against adenosine A3 receptors and A2B receptors; assay type: protein assay
[6] = biological target: Adenosine receptor A2a (Homo sapiens, UniProt P29274); assay: Displacement of [3H]ZM-241385 from human adenosine A2A receptors expressed in HEK293 cells; assay type: cell-based
[7] = biological target: T1, Adenosine receptor A2b; assay: Inhibitory activity against NECA stimulated cAMP accumulation in CHO cells expressing human adenosine A2B receptor; assay type: functional, cell-based
Summary of the method: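 Transfected CHO cells (1 × 10^6/assay) in pH 7.4 saline/HEPES/glucose medium with 2 IU/mL adenosine deaminase and Ro 20-1724 (phosphodiesterase inhibitor), preincubated 10 min at 37 °C. Antagonism of 100 nM NECA-stimulated cAMP was measured. Reaction stopped with cold 6% TCA, then ether extraction. cAMP was quantified by competitive binding with [3H]-cAMP and beef adrenal binding protein (150 min, 4 °C), with charcoal separation and scintillation counting.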

Sequence of Adenosine receptor A2a (P29274 whole entry): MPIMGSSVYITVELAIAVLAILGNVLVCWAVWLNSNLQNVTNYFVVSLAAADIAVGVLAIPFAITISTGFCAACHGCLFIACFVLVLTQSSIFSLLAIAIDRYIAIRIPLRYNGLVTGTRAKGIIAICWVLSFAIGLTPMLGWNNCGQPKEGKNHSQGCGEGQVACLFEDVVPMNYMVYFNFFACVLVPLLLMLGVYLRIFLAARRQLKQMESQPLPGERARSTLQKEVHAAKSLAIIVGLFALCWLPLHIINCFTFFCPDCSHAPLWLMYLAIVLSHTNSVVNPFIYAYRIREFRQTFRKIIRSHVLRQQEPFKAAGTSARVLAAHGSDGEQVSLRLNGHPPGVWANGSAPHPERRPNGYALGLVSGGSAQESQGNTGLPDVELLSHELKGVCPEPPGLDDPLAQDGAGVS

| SMILES | Ki [1] [nM] | Ratio [2] | Ki [3] [nM] | Ki [4] [nM] | Ratio [5] | Ki [6] [nM] | IC50 [7] [nM] |
| --- | --- | --- | --- | --- | --- | --- | --- |
| O=C(COc1ccccc1)Nc1nc2nn(CCCc3ccccc3)cc2c2nc(-c3ccco3)nn12 | 25 | 2 | 40 | 50 | 1.6 | 45 | 140 |
| O=C(COc1ccccc1)Nc1nc2nn(CCc3ccccc3)cc2c2nc(-c3ccco3)nn12 | 22 | 0.9 | 300 | 20 | 13.6 | 40 | 130 |
| CC(C)CCn1cc2c(nc(NC(=O)Cc3cccc4ccccc34)n3nc(-c4ccco4)nc23)n1 | 28 | 5.07 | 215 | 142 | 7.7 | 42 | 170 |
| Cn1cc2c(nc(NC(=O)Cc3ccccc3)n3nc(-c4ccco4)nc23)n1 |  | 4.2 |  |  | 0.05 |  |  |
| O=C(Cc1cccc2ccccc12)Nc1nc2nn(CCc3ccccc3)cc2c2nc(-c3ccco3)nn12 | 30 | 3 | 120 | 90 | 4 | 55 | 180 |
| O=C(Cc1ccccc1)Nc1nc2nn(CCCc3ccccc3)cc2c2nc(-c3ccco3)nn12 | 40 | 1.9 |  | 75 | 3 | 60 | 250 |
| O=C(Cc1cccc2ccccc12)Nc1nc2nn(CCCc3ccccc3)cc2c2nc(-c3ccco3)nn12 | 20 | 55 | 300 | 1100 | 15 | 800 | 110 |
| CC(C)CCn1cc2c(nc(NC(=O)Cc3ccccc3)n3nc(-c4ccco4)nc23)n1 | 31 | 6.4 |  | 200 | 2.6 | 57 | 190 |
| O=C(Cc1ccccc1)Nc1nc2nn(CCc3ccccc3)cc2c2nc(-c3ccco3)nn12 | 35 | 3.4 | 45 | 120 | 1.3 | 60 | 210 |
| Cn1cc2c(nc(NC(=O)Nc3ccccc3)n3nc(-c4ccco4)nc23)n1 |  | 2.67 |  |  | 0.0007 |  |  |
| Nc1nc2nn(CCc3ccccc3)cc2c2nc(-c3ccco3)nn12 |  | 0.2 |  |  |  |  |  |
| CC(C)CCn1cc2c(nc(NC(=O)COc3ccccc3)n3nc(-c4ccco4)nc23)n1 | 25 | 2.2 | 50 | 55 | 2 | 38 | 150 |
